From PubChem
PLC-gamma1 inh – PLC-gamma1 (human) inhibition, primary screen; P19174; purified PLC-gamma1, fluorogenic substrate, fluorescence; inhibition, % at 12.2 µM; hit rate 0.84% among 370,000
sPLA2-III inh – Blocks human group III sPLA2 activity; Q9NZ20; QFRET BODIPY PC-A2 liposome hydrolysis, fluorescence; hit rate 0.56% among 370,000; inhibition, % at 12.2 µM;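 active = inhibition above mean plus 3 SD of compounds lying within the high and low control bounds, cut at about 19% in these data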;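 also: 0% = median of test compound wells and 100% = no enzyme DMSO wells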
procasp3 activ – activators of human procaspase-3; P42574; recombinant procaspase-3 D3A, Ac-DEVD-pNA absorbance 405 nm; activation, % at 8.5 µM; hit rate 0.11% among 330,000;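 active = activation above the mean of all tested compounds plus 3 SD, cut at about 21% in these data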;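 also: 0% = DMSO alone and 100% = DMSO wells spiked with extra 5 µM PC-3 D3A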
Target sequence (P42574 whole entry D9A/D28A/D175A): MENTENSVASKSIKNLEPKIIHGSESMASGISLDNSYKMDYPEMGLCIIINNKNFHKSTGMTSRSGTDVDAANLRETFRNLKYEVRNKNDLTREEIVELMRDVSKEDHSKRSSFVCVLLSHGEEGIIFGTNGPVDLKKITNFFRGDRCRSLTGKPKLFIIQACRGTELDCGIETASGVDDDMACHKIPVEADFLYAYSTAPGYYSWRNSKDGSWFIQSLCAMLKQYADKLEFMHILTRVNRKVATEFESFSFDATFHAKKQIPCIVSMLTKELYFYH
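Evaluation: percent activation relative to control range; Material: Procaspase-3 D3A mutant, all three cleavage aspartates alanine; Compound: single dose, 8.5 µM nominal compound, 0.8% DMSO; Replication: one well per compound; Signal: absorbance at 405 nm, 0 and 120 min; Schedule: 1 h preincubation plus 2 h reaction at 25 °C.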
PLCb3 inh – inhibitors of human phospholipase C beta3; Purified PLC-beta3, fluorogenic substrate, fluorescence; inhibition, % at 12.2 µM; hit rate 0.18% among 370,000; AID 720704; in the data active = inhibition above about 11%;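 also: 0% = median of compound wells on plate and 100% = full blocker control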
procasp7 counter – counter-screen for procaspase-3 activators: activators of human procaspase-7 | P55210 | recombinant procaspase-7, Ac-DEVD-pNA absorbance 405 nm; D23A/D198A/D206A triple mutant, cannot self-cleave; scale: DMSO 0, 5 µM enzyme 100 | activation, % at 8.5 µM | hit rate 0.093% among 330,000 | AID 463210;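 active = percent activation above the screen-wide mean plus 3 SD, cut at about 25% in these data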
Target sequence (P55210 whole entry D23A/D198A/D206A): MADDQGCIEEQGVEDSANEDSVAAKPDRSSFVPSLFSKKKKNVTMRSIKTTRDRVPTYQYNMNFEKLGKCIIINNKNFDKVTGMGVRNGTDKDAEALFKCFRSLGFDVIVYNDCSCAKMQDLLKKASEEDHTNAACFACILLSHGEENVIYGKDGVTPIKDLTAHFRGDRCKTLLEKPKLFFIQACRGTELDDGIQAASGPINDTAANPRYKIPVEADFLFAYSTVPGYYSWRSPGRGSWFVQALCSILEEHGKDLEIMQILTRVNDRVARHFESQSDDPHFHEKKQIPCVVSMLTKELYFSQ
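buffer or medium = Zinc-free HEPES/NaCl buffer, pH 7.4 | material = Procaspase-7 triple mutant (PC-7 D3A) | input = 2 µM procaspase-7 mutant as dispensed | signal = Epi-absorbance of released pNA at 405 nm, two timepoints | timing = 1 h preincubation, 2 h reaction | replicates = singlicate compound testing | evaluation = % activation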
PLCg1 ctr – PLC-gamma1 inhibition, counter-screen for PLC-beta3 hits. inhibition, % at 12.3 µM. hit rate 3.1% among 3,300. purified PLC-gamma1, fluorogenic substrate, fluorescence. shares compounds with PLC-gamma1 inh
PLCbeta3 conf – human PLC-beta3 inhibition, confirmation; inhibition, % at 12.3 µM; AID 743261; hit rate 1% among 3,300; purified PLC-beta3, fluorogenic substrate fluorescence; shares compounds with PLC-gamma1 inh; in the data active = inhibition above about 11%
sPLA2 confirm – human GIII-sPLA2 inhibition, confirmation; recombinant hGIII-sPLA2, BODIPY PC-A2 QFRET fluorescence; shares compounds with sPLA2-III inh; hit rate 34% among 2,000; AID 743280; inhibition, % at 12.2 µM;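 active = mean inhibition across triplicates above the hit cutoff set in the earlier primary screen, cut at about 19% in these data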;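 also: 0% = enzyme with DMSO and 100% = DMSO wells lacking enzyme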
535nm interf – optically interferes with 535nm fluorescence in sPLA2 counter-screen. AID 743282. inhibition, % at 12.2 µM. BODIPY FL product fluorescence interference, QFRET. shares compounds with sPLA2-III inh. hit rate 8.5% among 2,000;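 active = average inhibition above the solvent-only control mean plus 3 SD, cut at about 6% in these data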;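 also: 0% = DMSO with substrate plus product and 100% = DMSO with substrate alone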
Starred values were filed as active, the others as inactive; . = no result shown. The list is not random: actives were taken first. Their share in the collection is about 1.6%. Rule as the data show it, unless noted: active = inhibition above about 9.5%; inactive = the rest.

SMILES	PLC-gamma1 inh	sPLA2-III inh	procasp3 activ	PLCb3 inh	procasp7 counter	PLCg1 ctr	PLCbeta3 conf	others
COc1ccc(-c2csc(N(CC3CCCO3)C(=O)c3ccccc3)n2)cc1 (stereo unspecified)	-0.2	-3.0	6.6	-0.5	0.0	.	.
S=C(NCc1ccccc1)N/N=C/c1cccs1	3.0	8.2	15.6	-1.5	2.6	.	.
FC(F)(F)C1=Nc2cccc3cccc(c23)N1	13.5*	28.3*	.	4.4	.	11.9*	10.3	sPLA2 confirm=32.1*;535nm interf=12.3*
CCNC(=O)C/C(C)=N/NC(=O)C1CCCCC1	10.6*	3.3	1.1	7.7	2.3	0.2	-0.7
COc1ccc([C@H]2C[C@H](O)[C@@H](n3cc(C4CC4)nn3)CN2C(=O)C2CCCCC2)cc1	-2.9	12.3	.	4.3	.	.	.
CN(C1=C(NC(=O)c2ccc(Cl)cc2)C(=O)c2ccccc2C1=O)c1ccccc1	12.3*	44.0*	1.2	0.9	-2.0	7.4	5.4	sPLA2 confirm=48.8*;535nm interf=7.6*
CC(=O)Nc1cccc(C(=O)NNC(=O)c2n[nH]c(=O)c3ccccc23)c1	-0.7	4.9	-3.1	-5.2	1.9	.	.
CC(=O)Nc1nc(COc2ccccc2)cs1	5.4	-1.2	-0.4	6.8	16.9	.	.
Cc1cccc(OCC(=O)N(C)CCc2ccccn2)c1	7.5	2.7	-5.0	11.4*	-1.3	-3.6	0.8
COc1ccccc1COCC(O)CN1CCN(S(=O)(=O)c2cccc(F)c2)CC1 (stereo unspecified)	14.9*	-5.7	-4.6	0.1	-10.7	-1.9	1.5
CCCCCCCCCc1conc1C(=O)CP(=O)(OC)OC	-0.8	-18.1	.	1.2	.	.	.
COc1ccccc1C(=O)N(C)c1nnc(-c2ccccc2)s1	9.7*	5.9	8.9	3.9	-5.8	-1.3	1.6
CCSc1cc(C)nc2ncnn12	13.1*	9.8	0.4	13.7*	6.3	-12.9	-5.8
COC1OC2COC(c3ccccc3)OC2C(NC(C)=O)C1OC(C)=O (stereo unspecified)	10.2*	2.5	.	13.6*	.	1.2	4.1
O=S(=O)(c1ccc(F)c(F)c1)N1CCN(Cc2ccc3c(c2)OCO3)CC1	11.5*	-4.5	-2.1	4.2	13.2	-0.3	0.0
Cc1cc(=O)n2[nH]c(-c3ccccc3)cc2n1	1.6	1.3	1.9	-5.8	9.8	.	.
Cc1ccc(NS(=O)(=O)N2CCOCC2)cc1	12.0*	9.2	.	-2.3	.	-4.3	-1.4
CCCN(CCC)CCCNC(=O)c1nn(-c2cccc(OC)c2)c(=O)c2ccccc12	-3.9	-0.1	-0.5	-1.8	8.5	.	.
CCOc1cccc(C(c2c(C)n(C)n(-c3ccccc3)c2=O)c2c(C)n(C)n(-c3ccccc3)c2=O)c1OC	2.7	-0.1	10.2	-2.3	-5.0	.	.
O=C(O[C@H]1CC[C@@]23CCCN2C(=O)CCC[C@H]3C1)N1CCOCC1	4.3	15.8	.	-5.8	.	.	.
Cc1nc2ccc(S(=O)(=O)N(C)CC(=O)NCc3ccc4c(c3)OCO4)cc2s1	-0.5	-6.5	-0.6	0.0	5.7	.	.
NS(=O)(=O)c1ccc(O)c(NC(=O)c2ccc([N+](=O)[O-])cc2)c1	1.7	2.5	-8.5	-4.0	-0.6	.	.
CC(Sc1ccc2c(c1)OCCO2)C(=O)Nc1ccc(N2CCOCC2)cc1 (stereo unspecified)	13.1*	3.3	8.1	-3.5	-0.8	-5.0	-0.9
CC(=O)Nc1nnc(SCC(=O)NCCOc2ccccc2)s1	9.9*	9.2	-1.8	2.3	6.8	-5.4	0.0
CC(=O)Nc1cccc(C(=O)N2CCN(S(=O)(=O)Cc3ccccc3)CC2)c1	3.4	-3.0	5.9	7.2	-0.6	.	.
SMILES	PLC-gamma1 inh	sPLA2-III inh	procasp3 activ	PLCb3 inh	procasp7 counter	PLCg1 ctr	PLCbeta3 conf	others
COC(=O)c1sc(NC(=O)c2ccco2)nc1C	1.3	-5.2	5.3	0.4	0.8	.	.
COc1cc(-c2noc(CCC(=O)Nc3cccnc3)n2)cc(OC)c1OC	3.7	2.9	-2.0	12.7*	10.5	-0.6	2.1
CCOC(=O)N1CCN(CC(O)COc2ccccc2C(C)C)CC1 (stereo unspecified)	-0.6	-1.0	-0.6	0.0	0.8	.	.
CCCCn1c(CCNC(=O)c2ccco2)nc2ccccc21	2.9	1.2	3.5	-3.4	-3.0	.	.
CN(C)C(=O)NC1c2ccccc2-c2ccccc21	2.5	-1.4	0.6	5.6	12.2	.	.
CN(Cc1ccc(F)cc1)C(=O)c1ccc(NS(=O)(=O)c2ccc3[nH]c(=O)[nH]c3c2)cc1	-0.4	-4.2	4.4	-0.2	-5.5	.	.
COc1cc(NC(=O)CSCc2cnn(-c3ccccc3)c2-n2cccc2)cc(OC)c1	-0.1	-33.8	-1.9	4.4	20.1	.	.
CC(C)(C)OC(=O)NCCCC[C@H](NC(=O)c1[nH]cnc1C(=O)N[C@@H](Cc1ccccc1)C(=O)OCc1ccccc1)C(=O)OC(C)(C)C	10.0*	-5.7	-1.7	9.7	5.7	-3.9	-7.2
COc1ccc(NC(=O)CCCCCN2C(=O)CCC2=O)cc1Cl	-1.1	-5.0	-4.3	4.9	-1.4	.	.
COc1cc(OC)c(C(=O)Oc2ccc3c(c2)OCO3)cc1OC	11.3*	2.4	2.1	3.6	2.6	7.9	3.1
CCn1nc(C(=O)O)c(=O)c2cc3c(cc21)OCO3	10.3*	14.4	2.5	0.5	2.8	-8.2	-4.3
Cc1cc(=O)c2n(Cc3ccccc3Cl)nc[n+]2[nH]1	14.2*	-0.7	-0.1	0.7	9.3	-2.6	-0.9
Fc1ccccc1NC(=S)N1CCN(c2ccccn2)CC1	10.4*	7.0	4.7	7.9	8.9	-7.3	-0.5
Clc1ccc(C2[C@H]3CN(Cc4ccc(-c5ccccc5)cc4)[C@H](c4ccccc4)C34CC2(c2ccccc2)C4)cn1 (stereo partly specified)	1.4	13.7	7.1	1.6	-5.0	.	.
CCn1cc(S(=O)(=O)Nc2ccccc2C(F)(F)F)cn1	0.5	1.8	2.5	3.4	-8.0	.	.
CCCCCc1c(-c2cccc(Cl)c2)ncn1CCc1ccccc1OC	10.1*	3.9	.	6.5	.	-3.7	-2.0
COc1ccc(C(=O)O/N=C(\N)Cc2ccc([N+](=O)[O-])cc2)c(OC)c1	10.3*	17.9	-0.3	-8.5	-2.3	-50.9	-46.3
